One data set concerns Mouse neutrophils. Put plainly: Neutrophil chemotaxis assay. It counts as cell-based. To be noted: 1 μM in bottom chamber, 5 × 10^5 cells, 40 minutes, 37°C. The method, boiled down:
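Bone-marrow neutrophils from C57BL/6 mice, purified on Histopaque-1119/1077 gradients, CellTracker Green-labelled, 1 × 10^7 cells/ml in RPMI-1640. 5 × 10^5 cells placed in Transwell inserts; 1 μM peptides, PepO digests or fragments in lower chamber; 5 μM fMLP as positive control. 40 min at 37°C, migrated cells counted by fluorescence microscopy. CI = cells migrating toward stimulus ÷ toward medium.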

The next data set deals with S. suis ΔpepO. Put plainly: Live/Dead staining. The settings on record: 1 × 10^5 CFU/ml, 2 μM, 1 hour, CLSM. The class given is cell-based, Streptococcus suis. The method, boiled down: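 S. suis serotype 2 strain 05ZYH33 ΔpepO mutant, grown in TSB at 37°C/5% CO2; fresh culture washed twice, diluted to 1 × 10^5 CFU/ml. Exposed 1 h to 2 μM cathelicidin peptides, their PepO digests (20 μM peptide + 500 nM His-tagged PepO, PBS, 37°C, 3 h) or truncated fragments. BacLight stained, washed after 15 min, confocal imaging: SYTO9 480/500 nm, PI 490/635 nm.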

The subject of data set [1] is Mouse peritoneal macrophages. Kind of data set: Lysosome formation analysis. It counts as cell-based. To be noted: 2 μM, 37°C, 4 hours, 5 × 10^4 cells, CLSM. In a few lines:
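Macrophages from peritoneal fluid of C57BL/6 mice 3 days after i.p. thioglycollate; spun 600 × g 10 min, kept in RPMI-1640, non-adherent cells removed at 6 h. 5 × 10^4 cells exposed 4 h at 37°C to peptides, PepO digests or fragments. Fixed in 4% formaldehyde, permeabilised with 0.1% Triton X-100, blocked in 3% BSA. Rabbit anti-LAMP1 (37°C, 1 h), Alexa Fluor 594 secondary, DAPI; confocal imaging.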

For data set [2], the system named is ScpC protease. The settings on record: cited from earlier work.
The test system of data set [3] is PepO. Put plainly: Cleavage of cathelicidins by recombinant PepO. The class given is in vitro ADME, Streptococcus suis. The settings on record: 20 μM peptide, 500 nM PepO, PBS, 37°C, 3 hours; SDS-PAGE. In a few lines: (§1)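 Enzyme: His-tagged PepO (aa 29–663) or its Glu513→Ala variant, expressed from pET22b in E. coli BL21(DE3) with 0.5 mM IPTG at 16°C for 12 h. Purified by Ni-Sepharose and exchanged into PBS. Substrates were synthetic LL-37 or mCRAMP (>95% purity). Uncleaved peptide served as control. Products were analysed by SDS-PAGE or MALDI-TOF/TOF MS.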

A further data set concerns PepOE513A. Put plainly: Cleavage of cathelicidins by catalytic site-mutated PepOE513A. It counts as in vitro ADME, Streptococcus suis. The settings on record: 20 μM peptide, 500 nM PepOE513A, PBS, 37°C, 3 hours; SDS-PAGE. The method, boiled down: as §1
The test system of data set [4] is S. suis WT, ΔpepO, and CΔpepO strains. Kind of data set: Bactericidal assay, sensitivity of S. suis strains toward cathelicidins. The class given is cell-based, Streptococcus suis. To be noted: 8 × 10^4 CFU/ml in PBS, peptide 0–4 μM, 37°C, 1 hour, CFU counting on TSA. The method, boiled down: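 S. suis serotype 2 strain 05ZYH33 (wild type), its ΔpepO mutant and the complemented strain were grown in TSB at 37°C with 5% CO2 to OD600 0.5. Cells were washed twice and resuspended in PBS. After 1 h at 37°C with LL-37 or mCRAMP, samples were serially diluted and plated on TSA to count surviving CFU.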

A further data set has as its system ApdS. The settings on record: cited from earlier work.
In data set [5] the test system is PepO. Put plainly: 500 nM of PepO in PBS. The settings on record: S. suis, 37°C, up to 3 hours.
The next data set relates to aminopeptidase ApdS. To be noted: S. suis; cited from earlier work.
The subject of data set [6] is ScpC protease. The settings on record: S. pyogenes; cited from earlier work.

Results on four substances are retold here after article PMC10732652 (Virulence, 2023).

Entries after “also recorded” stand apart in the source; their conditions may differ.

As for mCRAMP, the “Chemotaxis of neutrophils (chemotaxis index, CI)” value with Mouse neutrophils is reported as “chemoattracted mouse neutrophils just as well as LL-37”. The “Membrane damage, viable and dead bacteria (SYTO9/PI)” value in the data set on S. suis ΔpepO is listed as “the number of dead bacteria was clearly larger than that in the PBS-treated group”. The “Lysosome formation (LAMP1)” value in data set [1] is “facilitated lysosome formation in mouse macrophages”. Moreover, the “Cleavage by ScpC protease” value in the data set with ScpC protease [2] was “cannot cleave mCRAMP”. Besides, the “Cleavage by PepO” value with PepO [3] was “also cleaved by PepO”.
For LL-37, the “Chemotaxis of neutrophils (chemotaxis index, CI)” value in the data set with Mouse neutrophils is given as “effectively chemoattracted mouse neutrophils”. For the same substance, the “Membrane damage, viable and dead bacteria (SYTO9/PI)” value in the data set with S. suis ΔpepO is “the number of dead bacteria was clearly larger than that in the PBS-treated group”. In the data set with PepOE513A, the “Cleavage by PepOE513A” value is listed as “could not cleave LL-37”. Also, the “Resistance of complementary strain CΔpepO” value in data set [4] is “partially restored”. Besides, the “Lysosome formation (LAMP1)” value in data set [1] is reported as “facilitated lysosome formation in mouse macrophages”. Also, the “Time to cleavage by ApdS” value with ApdS is on record as “in just a few seconds”. Also, in the data set with PepO [3], the “Cleavage by PepO” value is “the band intensity of LL-37 disappeared”.
Take LLGDFFRKSKEKIGKEFKRIVQRIKDFLRNLVPRTES: the fragment found result is “FR-7 (F6-K12); FRKSKEK, major; also recorded: IG-7 (I13-R19); IGKEFKR, major” in the data set with PepO [5] and 3 AA at the N-terminal in the data set with aminopeptidase ApdS.
On to GLLRKGGEKIGEKLKKIGQKIKNFFQKLVPQPEQ, for which, in the data set with ScpC protease [6], the not cleaved entry is on record as “cannot cleave mCRAMP”.
